Assay results collected from several papers.
Each line is one published result; the experiments were not run side by side.
SLC6A4: Sodium-dependent serotonin transporter (SLC6A4, Homo sapiens, UniProt P31645)
rep papain-like protease: Replicase polyprotein 1ab, papain-like protease (rep, Porcine epidemic diarrhea virus, UniProt P0C6Y4)
rep main protease: Replicase polyprotein 1ab, main protease (rep, Porcine epidemic diarrhea virus, UniProt P0C6Y4)

| Compound | target | assay | setting | endpoint | value |
| --- | --- | --- | --- | --- | --- |
| CNC(=O)[C@@]12C[C@@H]1[C@@H](n1cnc3c(Nc4ccccc4)nc(C#Cc4ccc(Cl)s4)nc31)[C@H](O)[C@@H]2O | SLC6A4 | ligand displacement, radioligand | 10 µM | inhibition | 11% |
| COc1cc(-c2cc(C(C)=O)n3ccccc23)cc(OC)c1Cn1ccnc1 | Bromodomain adjacent to zinc finger domain protein 2B, bromodomain (BAZ2B, Homo sapiens, UniProt Q9UIF8) | thermal stability, DSF | – | ΔTm | 1.6 °C |
| N#CC[C@@]12C[C@@H]1[C@@H](n1cnc3c(NCCCCCCc4ccccc4)nc(I)nc31)[C@H](O)[C@@H]2O | SLC6A4 | ligand displacement, radioligand | 10 µM | inhibition | 56% |
| O=C(NCc1cc(O)c(O)c(Br)c1)c1ccncc1Cl | rep papain-like protease | enzyme activity, inhibitor, FRET | 10 µM | inhibition | 44.4% |
| CCN1/C(=C/C(C)=O)Sc2ccc(F)cc21 | SLC6A4 | ligand displacement, radioligand | 10 µM | inhibition | 2.03% |
| CCOC(=O)[C@@]12C[C@@H]1[C@@H](n1ccc3c(NCCCCc4ccccc4)nc(C#Cc4ccccc4)nc31)[C@H](O)[C@@H]2O | SLC6A4 | ligand displacement, radioligand | 10 µM | inhibition | 9% |
| COc1ccc(C(=O)NCc2cc(O)c(O)c(Br)c2)cc1OC | rep main protease | enzyme activity, inhibitor, FRET | 10 µM | inhibition | 74.7% |
| CCOC(=O)[C@@]12C[C@@H]1[C@@H](n1cnc3c(Nc4ccccc4)nc(C#Cc4ccc(Cl)s4)nc31)[C@H](O)[C@@H]2O | SLC6A4 | ligand displacement, radioligand | 10 µM | inhibition | 20% |
| O=C(NCc1cc(O)c(O)c(Br)c1)c1ccc(Cl)nc1 | rep main protease | enzyme activity, inhibitor, FRET | 10 µM | inhibition | 6.11% |
| Cc1cc(O)c(-c2ccc([C@@H](C)CN(C)C)cc2)c2c1[nH]c(=O)c1sccc12 | Mitogen-activated protein kinase kinase kinase 20 (MAP3K20, Homo sapiens, UniProt Q9NYL2) | enzyme activity, inhibitor | 0.1 µM | inhibition | -2.95% |
| O=C(NCc1cc(O)c(O)c(Br)c1)c1cccc(C(F)(F)F)c1 | rep papain-like protease | enzyme activity, inhibitor, FRET | 10 µM | inhibition | 102% |
| CN1CCc2cccc3c2[C@H]1Cc1ccc(O)c(O)c1-3 | D(1A) dopamine receptor (DRD1, Homo sapiens, UniProt P21728) | cAMP, agonist | – | Emax | ~100% |
| C1=C/COCc2cc(ccc2OCCN2CCCC2)Nc2nccc(n2)-c2cccc(c2)COC/1 | Rhodopsin kinase GRK7 (GRK7, Homo sapiens, UniProt Q8WTQ7) | binding | 0.1 µM | remaining binding | 86% |
| CCOC(=O)[C@@]12C[C@@H]1[C@@H](n1ccc3c(NCCCCCc4ccccc4)nc(C#Cc4ccccc4)nc31)[C@H](O)[C@@H]2O | SLC6A4 | ligand displacement, radioligand | 10 µM | inhibition | 29% |
| O=C(NCc1cc(O)c(O)c(Br)c1)c1ccc2ccccc2n1 | rep main protease | enzyme activity, inhibitor, FRET | 10 µM | inhibition | 62.4% |
| CCOC(=O)[C@@]12C[C@@H]1[C@@H](n1cnc3c(NCCCCCc4ccccc4)nc(C#Cc4ccccc4)nc31)[C@H](O)[C@@H]2O | SLC6A4 | ligand displacement, radioligand | 10 µM, cell membranes | inhibition | 27% |
| CCCCC(=O)Nc1ccc(-c2ccc3ncn(CCC)c(=O)c3c2)cn1 | BDNF/NT-3 growth factors receptor (NTRK2, Homo sapiens, UniProt Q16620) | binding, competition with immobilised ligand | 0.5 µM | remaining binding | 100% |
| COc1cc(CNC(=O)c2ccc(OC(F)(F)F)cc2)cc(Br)c1OC | rep papain-like protease | enzyme activity, inhibitor, FRET | 10 µM | inhibition | 10.8% |
